Source: article PMC5924903 (Proceedings of the National Academy of Sciences of the …, 2018)
Peptide text beside a SMILES is read from it.

System: HsNAA10
Experiment: Nt acetyltransferase inhibitor assay
Format: biochemical
Conditions: Ki panel of human NATs
In short: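 In vitro Nt-acetylation assay on purified human NAT enzymes. IC50 values were determined for NAA80. Ki values for the bisubstrate inhibitor were determined across a panel of human NATs. Each reaction was run at least three times, in triplicate. Errors are given as SD.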

Fold reduced potency for NAA10 compared with NAA80: 88 fold
Structure (SMILES): CC[C@H](C)[C@H](NC(=O)[C@H](CC(=O)O)NC(=O)[C@H](CC(=O)O)NC(=O)[C@H](CC(=O)O)NC(=O)CSCCNC(=O)CCNC(=O)[C@H](O)C(C)(C)COP(=O)(O)OP(=O)(O)OC[C@H]1O[C@@H](n2cnc3c(N)ncnc32)[C@H](O)[C@@H]1OP(=O)(O)O)C(N)=O [CoA-Ac-DDDI-NH2] (HELM PEPTIDE1{[CC(C)(COP(=O)(O)OP(=O)(O)OC[C@H]1O[C@@H](n2cnc3c(N)ncnc32)[C@H](O)[C@@H]1OP(=O)(O)O)[C@@H](O)C(=O)[*:2]].[bAla].[O=C(CSCCN[*:1])[*:2]].D.D.D.I.[am]}$$$$V2.0)
